Shown are actives, neighbours in structure and some others; about 1% of the full set was active somewhere.
ERp5 inh: ERp5 (human) disulfide isomerase inhibition; ERp5 insulin aggregation, absorbance 650 nm, 90 min; 0.05% of 350,000 active; Q15084; inhibition, % at 9.99 µM;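 active = mean replicate inhibition above about 25%, with every replicate also reaching it, limit read from the data, passing the limit was not always enough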
PvdQ inh: P. aeruginosa PvdQ acylase inhibition; inhibition, % at 10 µM; 0.063% of 340,000 active; purified PvdQ acylase, fluorescence plate reader; in the data active = inhibition above about 30%, passing the limit was not always enough;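 note: 0% = vehicle neutral wells and 100% = reference inhibitor wells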
PglD inh: PglD (C. jejuni) enzyme inhibition; purified PglD enzyme, DTNB colorimetric CoA detection; inhibition, % at 12.5 µM; 0.098% of 360,000 active; in the data active = inhibition above about 16%, passing the limit was not always enough
PDI inh: PDI (human) enzyme inhibition; 0.052% of 350,000 active; inhibition, % at 10 µM; P07237; PDI insulin aggregation turbidity, A650, 90 min;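 active = mean inhibition across replicates of 30% or more, whatever share of single replicates reach that level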
Target sequence (P07237 whole entry, looked up): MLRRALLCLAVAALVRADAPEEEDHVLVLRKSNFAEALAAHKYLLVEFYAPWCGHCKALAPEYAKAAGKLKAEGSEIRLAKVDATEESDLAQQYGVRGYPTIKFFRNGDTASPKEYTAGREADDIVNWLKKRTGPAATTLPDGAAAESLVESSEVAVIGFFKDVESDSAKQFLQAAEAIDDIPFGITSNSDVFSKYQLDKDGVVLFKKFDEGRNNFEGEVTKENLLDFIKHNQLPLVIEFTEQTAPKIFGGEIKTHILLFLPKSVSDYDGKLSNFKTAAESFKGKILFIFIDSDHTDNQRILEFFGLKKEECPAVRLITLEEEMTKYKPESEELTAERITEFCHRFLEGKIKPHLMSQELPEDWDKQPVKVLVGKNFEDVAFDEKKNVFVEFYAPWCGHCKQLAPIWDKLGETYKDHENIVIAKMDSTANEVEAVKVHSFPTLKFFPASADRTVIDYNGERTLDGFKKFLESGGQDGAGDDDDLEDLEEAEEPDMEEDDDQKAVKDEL
VIM-2 inh: blocks Pseudomonas aeruginosa VIM-2 metallo-beta-lactamase. purified VIM-2, nitrocefin hydrolysis, epi-absorbance fluorescence. inhibition, % at 5.6 µM. 0.89% of 290,000 active. AID 1527;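 active = inhibition above the mean of all tested compounds plus 3 SD, cutoff set per screening run, cut at about 7.5% in these data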;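 note: red hydrolysis product quenches plate fluorescence so inhibitors raise well fluorescence; 0% = enzyme with DMSO and 100% = DMSO without enzyme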
IMP-1 inhibitor: blocks Pseudomonas aeruginosa IMP-1 metallo-beta-lactamase. purified IMP-1, nitrocefin hydrolysis, epi-absorbance fluorescence. inhibition, % at 5.6 µM. 0.45% of 290,000 active;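 active = inhibition above the mean plus 3 SD of all compounds in the same screening run, cut at about 4.5% in these data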;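 note: 0% = IMP-1 with DMSO and 100% = DMSO wells lacking enzyme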
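system = purified recombinant IMP-1 beta-lactamase | amount = 0.2 nM IMP-1, as dispensed | medium = HEPES buffer pH 7.1 with ZnSO4 and Brij 35 | times = 25 °C, 15 min preincubation, 25 min reaction | detection = plate fluorescence quenching by hydrolysis product, ex 480/em 530 nm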
* hit, by the source's call; nt = not tested or not shown.

SMILES	ERp5 inh	PvdQ inh	PglD inh	PDI inh	VIM-2 inh	IMP-1 inhibitor
N#Cc1c(NC(=O)CSc2ncnc3sccc23)oc(-c2ccco2)c1-c1ccco1	nt	-1.2	-7.1	11.7	1.6	7.0*
Cc1cccc(C)c1NC(=O)COC(=O)c1ccc2c(c1)OCO2	-1.8	-12.6	nt	-3.8	-2.2	-2.2
COC(=O)C[C@H]1CC[C@H]2[C@H](COc3ccc(NC(=O)c4ccccc4OC)cc3C(=O)N2C)O1	nt	nt	-0.2	nt	nt	nt
C[C@H]1CN([C@@H](C)CO)C(=O)c2cc(-c3cccc(C#N)c3)cnc2O[C@@H]1CN(C)Cc1cncnc1	33.8*	nt	1.9	nt	nt	nt
O=C1c2cccc3c(O)ccc(c23)C(=O)N1Cc1ccccc1	nt	-21.7	-0.5	-4.0	11.0*	4.3
Cc1ccccc1-n1c(-c2csc(C)c2C)n[nH]c1=S	nt	4.2	nt	-10.7	10.7*	-3.5
CCn1c(/C=C/c2c[nH]c3ccccc23)nc2ccccc2c1=O	-4.5	0.4	nt	-18.2	-5.6	-4.2
Cc1c(NC(=O)COC(=O)c2ccccc2Cl)c(=O)n(-c2ccccc2)n1C	-2.9	-7.7	nt	-4.5	-1.8	-3.0
Cc1ccc(S(=O)(=O)N(CC(=O)N2CCCCCC2)c2ccccc2)cc1	nt	-1.5	15.7	-18.3	-3.1	-0.9
C[C@H](CO)N1C[C@H](C)[C@H](CN(C)C(=O)Nc2ccccc2)Oc2ncc(-c3cc4ccccc4o3)cc2C1=O	1.2	nt	-3.9	nt	nt	nt
CCN(CC)CCOc1nc(C)nc2c1oc1ccccc12	nt	-11.8	-3.7	13.2	8.6*	-2.7
CCOC(=O)/C=c1\s/c(=C\c2ccc3c(c2)OCCO3)c(=O)n1CC(=O)NCC1CCCO1 (stereo unspecified)	nt	-4.8	3.9	-4.7	3.1	4.7*
Cc1cc(NC(=O)c2cc([N+](=O)[O-])cc([N+](=O)[O-])c2)no1	1.8	nt	2.6	5.4	1.5	-1.2
CCc1ccc(S(=O)(=O)Nc2cc(SCC(=O)O)c(O)c3ccccc23)cc1	0.3	13.1	nt	-4.4	5.4	2.7
C[C@@H]1CCCCO[C@H](CN(C)S(=O)(=O)c2cn(C)cn2)[C@@H](C)CN([C@H](C)CO)C(=O)c2cc(NC(=O)C3CCCCC3)ccc2O1	-0.5	nt	-1.5	nt	nt	nt
COc1ccc(S(=O)(=O)N(C)C[C@@H]2OCCCC[C@@H](C)Oc3ccc(NC(=O)CCCN(C)C)cc3C(=O)N([C@H](C)CO)C[C@H]2C)cc1	-2.0	nt	3.5	nt	nt	nt
CCOc1ccc(NC(=O)/C=C/c2ccccc2)c([N+](=O)[O-])c1	-4.1	-0.4	nt	-3.7	-0.6	4.8*
O=C(NCC1CCCCC1)c1cccc([N+](=O)[O-])c1	3.0	0.3	-1.6	18.8	-0.8	1.6
COc1ccccc1-c1ccc2n(c1=O)C[C@H]1[C@H](CO)[C@@H](C(=O)N3CCCCC3)N(C)[C@@H]21	-4.2	nt	-3.3	nt	nt	nt
COC(=O)c1ccc(NS(=O)(=O)c2ccccc2)o1	-1.7	5.0	nt	1.3	-1.9	4.9*
O=C(/C=C/c1ccccc1Cl)c1ccccc(=O)c1O	nt	-2.8	nt	-9.3	2.2	11.0*
Cc1n[nH]c(=S)n1Cc1ccccc1	-4.2	-0.4	-1.6	1.8	11.3*	-4.5
Cc1ccc(N2CCCn3c2cc(C)c(C#N)c3=O)cc1C	-0.9	11.5	1.7	-1.0	7.0	1.4
Cc1ccc2nc(C(Cl)(Cl)Cl)nc(N/N=C/c3ccc([N+](=O)[O-])cc3)c2c1	-18.3	-6.3	-6.0	-2.6	nt	nt
Cc1noc(C)c1NC(=O)Nc1cccc2c1O[C@H](CN(C)Cc1ccc(Cl)c(Cl)c1)[C@H](C)CN([C@@H](C)CO)C2=O	-0.4	nt	-3.7	nt	nt	nt
SMILES	ERp5 inh	PvdQ inh	PglD inh	PDI inh	VIM-2 inh	IMP-1 inhibitor
COCC(=O)N1CC[C@H]2[C@H](CO)Nc3ccc(C#Cc4ccccc4)cc3[C@H]21	2.2	nt	-1.2	nt	nt	nt
CC(=O)c1ccc(N2CCN(CC(=O)NCc3ccccc3)CC2)cc1	1.1	-4.7	7.9	1.8	1.0	6.5*
Oc1c(CN2CCOCC2)cc(COCc2ccccc2)c2cccnc12	nt	6.9	2.2	0.7	7.7*	-5.6
O=C(C[C@@H]1CC[C@H]2[C@@H](COC[C@H](O)CN2C(=O)Nc2cccc(Cl)c2)O1)NCCCN1CCOCC1	-8.5	nt	-3.8	nt	nt	nt
O=C(CN1CCOCC1)N[C@@H]1CC[C@H](CCn2cc(C3CCCCC3)nn2)O[C@H]1CO	1.2	nt	0.0	nt	nt	nt
C[C@H](NC(=O)C[C@@H]1C[C@H]2c3cc(NC(=O)C4CCOCC4)ccc3O[C@H]2[C@@H](CO)O1)c1ccccc1	0.4	nt	5.0	nt	nt	nt
